Tests used:
[1] = biological target: Plasmepsin II (Plasmodium falciparum, UniProt P46925); experiment: Inhibitory activity against plasmepsin-2
Procedure, shortened: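 Activated Plm II proenzyme, 0.6–0.7 nM final, in 0.1 M sodium acetate pH 5.0 with 10% glycerin and 0.01% Tween-20. Inhibitor in DMSO, preincubated 4.5 min at 25 °C, then DABCYL/EDANS fluorogenic peptide substrate added (Km 0.75 μM). Fluorescence (ex 336/em 490 nm) followed over time. Five to six inhibitor concentrations, duplicate or triplicate. Ki by Williams–Morrison nonlinear fit.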

[2] = biological target: Cathepsin D (Homo sapiens, UniProt P07339); experiment: Compound was tested for the inhibitory activity against human liver cathepsin D
Procedure, shortened: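 Human liver cathepsin D, 0.7 nM final, in 0.1 M formic acid buffer pH 3.7. […] Fluorescence (ex 336/em 490 nm) followed over time. Ki obtained by nonlinear fit to the Williams–Morrison tight-binding equation.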

Cathepsin D, sequence (P07339 65-162 limits assumed): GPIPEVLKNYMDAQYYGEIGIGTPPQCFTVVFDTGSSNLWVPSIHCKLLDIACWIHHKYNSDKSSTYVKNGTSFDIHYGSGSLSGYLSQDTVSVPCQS
Cathepsin D, sequence (P07339 169-412 limits assumed): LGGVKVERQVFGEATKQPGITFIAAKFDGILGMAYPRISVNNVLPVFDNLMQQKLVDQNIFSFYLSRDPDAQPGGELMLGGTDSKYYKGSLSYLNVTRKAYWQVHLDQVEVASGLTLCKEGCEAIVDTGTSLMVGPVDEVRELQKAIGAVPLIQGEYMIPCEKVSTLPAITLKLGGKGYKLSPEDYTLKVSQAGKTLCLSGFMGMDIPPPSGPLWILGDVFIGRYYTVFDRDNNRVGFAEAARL
Plasmepsin II, sequence (P46925 whole entry): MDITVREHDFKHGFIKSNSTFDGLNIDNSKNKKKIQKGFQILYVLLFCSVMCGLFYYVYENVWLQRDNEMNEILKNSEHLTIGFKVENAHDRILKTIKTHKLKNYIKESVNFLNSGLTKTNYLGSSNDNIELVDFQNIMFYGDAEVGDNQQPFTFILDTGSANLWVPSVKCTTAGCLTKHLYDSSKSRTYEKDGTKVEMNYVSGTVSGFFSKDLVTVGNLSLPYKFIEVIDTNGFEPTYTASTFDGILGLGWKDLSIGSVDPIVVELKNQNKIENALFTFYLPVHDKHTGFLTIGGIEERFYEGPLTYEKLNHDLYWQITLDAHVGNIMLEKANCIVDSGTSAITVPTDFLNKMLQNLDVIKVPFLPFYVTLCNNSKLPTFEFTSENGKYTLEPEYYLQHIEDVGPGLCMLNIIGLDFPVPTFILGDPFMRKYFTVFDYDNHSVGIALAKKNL

| Compound | Ki [1] | Ki [2] |
| --- | --- | --- |
| Cc1ccc(C)c(OCC(=O)N[C@@H](Cc2ccccc2)[C@@H](O)CN(CCc2ccc3c(c2)OCO3)C(=O)CCN2C(=O)c3ccccc3C2=O)c1 | 300 nM |  |
| COc1cc(C(=O)N[C@@H](Cc2ccccc2)[C@@H](O)CN(CCc2ccc3c(c2)OCO3)C(=O)C2CCN(C(C)=O)CC2)cc(OC)c1OCc1ccccc1 | 4.8 nM | 4.3 nM |
| COc1ccc(CCN(C[C@H](O)[C@H](Cc2ccccc2)NC(=O)c2cc(OC)c(OCc3ccccc3)c(OC)c2)C(=O)C2CCNCC2)cc1 | 9 nM | 71 nM |
| CN1CCC(C(=O)N(CCc2ccc3c(c2)OCO3)C[C@H](O)[C@H](Cc2ccccc2)NC(=O)COc2cccc(Cl)c2)CC1 | 2 nM | 5.8 nM |
| COc1ccc(CCN(C[C@H](O)[C@H](Cc2ccccc2)NC(=O)COc2cccc(Cl)c2)C(=O)C2CCN(C)CC2)cc1 | 2 nM | 9.8 nM |
| CC(=O)N1CCC(C(=O)N(CCc2ccc3c(c2)OCO3)C[C@H](O)[C@H](Cc2ccccc2)NC(=O)COc2cccc(Cl)c2)CC1 | 4 nM | 1.9 nM |
| COc1ccc(CCN(C[C@H](O)[C@H](Cc2ccccc2)NC(=O)c2cc(OC)c(OCc3ccccc3)c(OC)c2)C(=O)C2CCN(C)CC2)cc1 | 4.1 nM | 58 nM |
| COc1cc(C(=O)N[C@@H](Cc2ccccc2)[C@@H](O)CN(CCc2ccc3c(c2)OCO3)C(=O)CCN2C(=O)c3ccccc3C2=O)cc(OC)c1OCc1ccccc1 | 100 nM |  |
| COc1ccc(CCN(C[C@H](O)[C@H](Cc2ccccc2)NC(=O)COc2cccc(Cl)c2)C(=O)C2CCNCC2)cc1 | 4.3 nM | 63 nM |
| O=C(COc1cccc(Cl)c1)N[C@@H](Cc1ccccc1)[C@@H](O)CN(CCc1ccc2c(c1)OCO2)C(=O)CCN1C(=O)c2ccccc2C1=O | 220 nM |  |
| CC(=O)N1CCC(C(=O)N(CCc2ccc3c(c2)OCO3)C[C@H](O)[C@H](Cc2ccccc2)NC(=O)CNc2cccc(Cl)c2)CC1 | 3 nM | 1.3 nM |
